Data set [1] can be described thus: Metabolic stability in human liver microsomes assessed as intrinsic clearance. It is filed as ADME, Microsome. In general terms: Microsomes from liver hold many membrane-bound enzymes, among them those of drug oxidation.
Data set [2] can be described thus: Metabolic stability in mouse liver microsomes assessed as intrinsic clearance. It is filed as ADME, Microsome.
Data set [3] can be described thus: Protein binding in human plasma. It is filed as ADME, cell-free. Conditions: read-out: PPB (converted). The method, boiled down:
(§1)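 Plasma protein binding was determined in human or mouse plasma.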

Data set [4] is described as follows: Protein binding in mouse plasma. It is filed as ADME, cell-free. To be noted: read-out: PPB (converted). The gist of the method: as §1
Data set [5] is described as follows: Solubility of compound in aqueous medium at pH 6.8. It is filed as physicochemical. The gist of the method: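 Solubility was measured in the second fluid of the Japanese Pharmacopoeia Disintegration Test (pH 6.8).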
A short description of data set [6]: Apparent permeability across apical to basolateral side in human Caco2 cells. To be noted: Caco-2. It is filed as ADME, cell-based. The method, boiled down: (§2)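 Bidirectional permeability was measured in the apical-to-basolateral and basolateral-to-apical directions.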
For orientation: Passage across Caco-2 layers is used to estimate intestinal permeability.

Data set [7] can be described thus: Apparent permeability across basolateral to apical side in human Caco2 cells. It is filed as ADME, cell-based. Conditions: Caco-2. The gist of the method:
as §2

Data set [8] is described as follows: Bioavailability in mouse at 2 umol/kg, po and 1 umol/kg, iv administered using cassette dosing. It is filed as ADME, organism-based. Conditions: in vivo. The method, boiled down:
(§3)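 Mouse PK by cassette dosing. The combined compounds were given orally at 2 μmol/kg and intravenously at 1 μmol/kg. PK parameters were derived from the plasma profiles.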

The nature of data set [9]: AUC in mouse at 2 umol/kg, po administered using cassette dosing. Conditions: in vivo. It is filed as ADME, organism-based. The method, boiled down:
as §3

Data set [10] is described as follows: Clearance in mouse at 2 umol/kg, po and 1 umol/kg, iv administered using cassette dosing. It is filed as ADME, organism-based. To be noted: in vivo. The method, boiled down: as §3
The nature of data set [11]: Unbound clearance in mouse at 2 umol/kg, po and 1 umol/kg, iv administered using cassette dosing. It is filed as ADME, organism-based. To be noted: in vivo. The gist of the method:
as §3

A short description of data set [12]: Volume of distribution at steady state in mouse at 2 umol/kg, po and 1 umol/kg, iv administered using cassette dosing. It is filed as ADME, organism-based. To be noted: in vivo, read-out: Vdss. The gist of the method: as §3
Data set [13] can be described thus: Half life in mouse at 2 umol/kg, po administered using cassette dosing. It is filed as ADME, organism-based. To be noted: in vivo. The gist of the method: as §3
Data set [14] is described as follows: Half life in mouse at 1 umol/kg, iv administered using cassette dosing. To be noted: in vivo. It is filed as ADME, organism-based. The gist of the method: as §3
Data set [15] is described as follows: Drug metabolism in human hepatocytes assessed as central triazolo-pyridine core derived metabolic soft spot formation by mass spectrometry. It is filed as ADME, cell-based, Hepatocyte.
A short description of data set [16]: Drug metabolism in human hepatocytes assessed as cyclopentyl derived oxidative adduct formation by mass spectrometry. It is filed as ADME, cell-based, Hepatocyte.

This is an account of results in ChEMBL document CHEMBL4342512, “Discovery of [1,2,4]Triazolo[1,5-a]pyridine Derivatives as Potent and Orally Bioavailable RORγt Inverse Agonists” (ACS Med Chem Lett, 2020).

SMILES strings stand for the structures. ≈ marks a conversion by molar mass, not a printed value. A value given as a limit tells only on which side of the number the result lay.

Regarding `Cc1ccc(C(=O)Nc2cn3ncnc3c(O[C@@H]3CCN(C(=O)CC(C(F)(F)F)C(F)(F)F)[C@@H](C)C3)c2C)cn1`, the CLH in data set [1] worked out at 28 µL/min/mg.

A word on the solubility: it is the concentration that dissolves in the medium under given conditions. A higher solubility goes with much dissolved substance. For orientation: Papp A→B means the apparent permeability from the apical to the basolateral side of a cell layer. The term Papp B→A denotes how fast a substance crosses the layer from the basolateral side. What is called AUC is the area under the concentration-time curve, a measure of exposure. Low values mean less exposure, high ones more exposure. In general, half-life refers to the time needed for the level to fall by half in the phase considered. On to `Cc1ccc(C(=O)Nc2cc(F)cc(CN3CCN(C(=O)C4CCCC4)[C@@H](C)C3)c2C)cn1`, for which the results for the CLH in [1] and in [2] were 88 µL/min/mg and 110 µL/min/mg, respectively. The fraction unbound in [3] was 0.003; in data set [4], 0.043. In data set [5], this compound gave a solubility of 71 µM (≈ 32.1 µg/mL). In addition, the apparent permeability from apical to basolateral (Papp A→B) in [6] turned out to be 40 ×10⁻⁶ cm/s. The basolateral-to-apical permeability (Papp B→A) in data set [7] came out at 55 ×10⁻⁶ cm/s. Moreover, the bioavailability in data set [8] came out at 48%. The area under the curve (AUC) in data set [9] is 0.49 µM·h. The compound also had a clearance in data set [10] of 33.3 mL/min/kg. In addition, in data set [11], the CL free is 767 mL/min/kg. For the same compound, the Vd in data set [12] stood at 1.6 L/kg. Also, the half-life in data set [13] and in data set [14] was 0.7 h in each case.

Regarding `Cc1ccc(C(=O)Nc2cn3ncnc3c(CN3CCN(C(=O)C4CCOCC4)[C@@H](C)C3)c2C)cn1`, in data set [1], the CLH was below 10 µL/min/mg.

As for `Cc1ccc(C(=O)Nc2cn3ncnc3c(CN3CCN(C(=O)C4CCCC4)[C@@H](C)C3)c2C)cn1`, the CLH was 32 µL/min/mg in data set [1] and 11 µL/min/mg in [2]. Further, the fraction unbound in data set [3] was 0.227; in data set [4] it was 0.212. The compound further came in with a solubility in [5] of 190 µM (≈ 90.4 µg/mL). For the same compound, the Papp A→B in [6] amounted to 2.5 ×10⁻⁶ cm/s. Besides, in data set [7], the Papp B→A was 46 ×10⁻⁶ cm/s. In [8], the bioavailability was found to be 47%. Besides, the AUC in data set [9] worked out at 0.84 µM·h. Besides, the clearance in [10] is 18.3 mL/min/kg. In addition, the CL free in [11] is 88.3 mL/min/kg. For the same compound, the Vd in data set [12] turned out to be 0.77 L/kg. For the same compound, the half-life in [13] is 1.2 h; in [14], 1.4 h. Also, the Drug metabolism entry in data set [15] is on record as “Metabolite_Notdetected”; in data set [16], “Metabolite_Detected”.

On to `Cc1ccc(C(=O)Nc2cn3ncnc3c(CN3CCN(C(=O)C4CCC(F)(F)C4)[C@@H](C)C3)c2C)cn1` (stereo partly specified), for which, in data set [1], the CLH is below 10 µL/min/mg.

On to `Cc1ccc(C(=O)Nc2cn3ncnc3c(CN3CCN(C(=O)CC(C(F)(F)F)C(F)(F)F)[C@@H](C)C3)c2C)cn1`, for which the CLH in data set [1] and in data set [2] was below 10 µL/min/mg throughout. Besides, the figures for the fraction unbound in data set [3] and in data set [4] were 0.139 and 0.233, respectively. This compound returned a solubility in [5] of 200 µM (≈ 114 µg/mL). Moreover, the Papp A→B in data set [6] amounted to 9.6 ×10⁻⁶ cm/s. The Papp B→A in [7] worked out at 36 ×10⁻⁶ cm/s. Moreover, the bioavailability in data set [8] was found to be 110%. Further, the AUC in [9] turned out to be 2.3 µM·h. In data set [10], this compound showed a clearance of 18.3 mL/min/kg. Also, the CL free in data set [11] was 75 mL/min/kg. The Vd in [12] stood at 1.1 L/kg. In addition, the half-life in [13] is 1.1 h; in data set [14], 1 h.

As for `Cc1ccc(C(=O)Nc2cn3ncnc3c(CN3CCN(C(=O)C(C)C)[C@@H](C)C3)c2C)cn1`, the CLH in data set [1] amounted to 240 µL/min/mg.

`Cc1ccc(C(=O)Nc2cc3nncn3c(CN3CCN(C(=O)C4CCCC4)[C@@H](C)C3)c2C)cn1`: the CLH in [1] stood at 59 µL/min/mg.

On to `Cc1ccc(C(=O)Nc2cn3ncnc3c(O[C@H]3CCN(C(=O)CC(C(F)(F)F)C(F)(F)F)[C@@H](C)C3)c2C)cn1`, for which the CLH in data set [1] was 10 µL/min/mg; in data set [2], 30 µL/min/mg. The fraction unbound was 0.082 in data set [3] and 0.135 in data set [4]. Further, in [5], the concentration in solution (solubility) was 170 µM (≈ 97.3 µg/mL). Moreover, the Papp A→B in data set [6] stood at 31 ×10⁻⁶ cm/s. In [7], the basolateral-to-apical permeability (Papp B→A) was 51 ×10⁻⁶ cm/s. Moreover, the bioavailability in data set [8] was 120%. The compound also yielded an exposure (AUC) in data set [9] of 15 µM·h. Besides, the clearance in data set [10] was 2.5 mL/min/kg. In data set [11], this compound registered a CL free of 18.3 mL/min/kg. In addition, the Vd in [12] was determined as 0.8 L/kg. Moreover, the half-life in data set [13] was 3.6 h; in data set [14], 3.9 h.

Turning to `Cc1ccc(C(=O)Nc2cn3ncnc3c(CN3CCN(C(=O)CC(C)C)[C@@H](C)C3)c2C)cn1`, the CLH in [1] was found to be 20 µL/min/mg.

For `Cc1ccc(C(=O)Nc2cn3ncnc3c(CN3CCN(C(=O)c4ccccc4)[C@@H](C)C3)c2C)cn1`, the CLH in data set [1] amounted to 21 µL/min/mg.

For the compound `Cc1ccc(C(=O)Nc2cn3ncnc3c(CN3CCN(C(=O)CCC(F)(F)F)[C@@H](C)C3)c2C)cn1`, the CLH in data set [1] is below 10 µL/min/mg.
